Assay results taken from ChEMBL document CHEMBL1154716, “Synthesis of some new S-triazine based chalcones and their derivatives as potent antimicrobial agents” (2010).
≈ marks a conversion by molar mass, not a printed value. Calls of active or inactive are those of the source. No cut-off for these calls is given here.

Tests used:
Escherichia coli [1] = experiment: Antimicrobial activity against Escherichia coli at 1 umol/disk after 24 hrs by disk diffusion assay; type: functional
How it was run: (§1)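 Disc diffusion on 4 mm filter discs. Bacteria are grown overnight in LB at 28 C, then adjusted in saline to 1.0 × 10^5 cfu/ml. The suspension is mixed into top agar over peptone agar plates. Plates are incubated 24 h at 28 C, and growth-inhibition zone diameter is measured. Streptomycin and ampicillin controls are applied from a 1 mg/ml stock. Tests are done in duplicate.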

Micrococcus flavus [2] = experiment: Antimicrobial activity against Micrococcus flavus at 1 umol/disk after 24 hrs by disk diffusion assay; type: functional; how it was run: as §1
Pseudomonas aeruginosa [3] = experiment: Antimicrobial activity against Pseudomonas aeruginosa after 24 hrs by microdilution technique; type: functional
How it was run: (§2)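 Broth microdilution in LB medium. Inoculum is 1.0 × 10^4 cfu per well, from a saline-adjusted suspension of 1.0 × 10^5 cfu/ml. Compounds are dissolved in DMSO. Incubated 24 h at 28 C. MIC is the lowest concentration with no visible growth under a binocular microscope. MBC is read by subculture into fresh broth for 72 h, with no growth taken as 99.5% kill. OD is read at 655 nm.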

Escherichia coli [4] = experiment: Antimicrobial activity against Escherichia coli at 1 umol/spot after 18 hrs by TLC-bioautographic method; type: functional
How it was run: (§3)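 TLC bioautography. Samples are spotted on silica gel TLC plates, then sprayed with bacteria (1.0 × 10^5 cfu/ml) in tryptic soy broth. Plates are incubated 18 h at 37 C and sprayed with 3% aqueous p-iodonitrotetrazolium violet. After a further 3 h, growth is stopped with 70% EtOH. White zones on a pink background are scored as inhibition-zone diameter with standard errors.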

Pseudomonas aeruginosa [5] = experiment: Antimicrobial activity against Pseudomonas aeruginosa at 10 ug/disk after 24 hrs by disk diffusion assay; type: functional; how it was run: as §1
Salmonella typhimurium [6] = experiment: Antimicrobial activity against Salmonella Typhimurium at 10 ug/disk after 24 hrs by disk diffusion assay; type: functional, organism-based; settings: Salmonella enterica subsp. enterica serovar Typhimurium; how it was run: as §1
Bacillus cereus [7] = experiment: Antimicrobial activity against Bacillus cereus at 1 umol/spot after 18 hrs by TLC-bioautographic method; type: functional; how it was run: as §3
Salmonella typhimurium [8] = experiment: Antimicrobial activity against Salmonella Typhimurium after 24 hrs by microdilution technique; type: functional, Salmonella enterica subsp. enterica serovar Typhimurium; settings: Salmonella enterica; how it was run: as §2
Staphylococcus aureus [9] = experiment: Antimicrobial activity against Staphylococcus aureus at 1 umol/spot after 18 hrs by TLC-bioautographic method; type: functional; how it was run: as §3
Salmonella typhimurium [10] = experiment: Antimicrobial activity against Salmonella Typhimurium at 1 umol/spot after 18 hrs by TLC-bioautographic method; type: functional; how it was run: as §3
Salmonella typhimurium [11] = experiment: Antimicrobial activity against Salmonella Typhimurium at 1 umol/disk after 24 hrs by disk diffusion assay; type: functional, organism-based; settings: Salmonella enterica subsp. enterica serovar Typhimurium; how it was run: as §1
Listeria monocytogenes [12] = experiment: Antimicrobial activity against Listeria monocytogenes at 1 umol/disk after 24 hrs by disk diffusion assay; type: functional; how it was run: as §1
Micrococcus flavus [13] = experiment: Antimicrobial activity against Micrococcus flavus at 10 ug/disk after 24 hrs by disk diffusion assay; type: functional; settings: read-out: IZ; how it was run: as §1
Enterobacter cloacae [14] = experiment: Antimicrobial activity against Enterobacter cloacae at 10 ug/disk after 24 hrs by disk diffusion assay; type: functional; settings: for zone of inhibition at 10 µg/disc: read-out: IZ; how it was run: as §1
Listeria monocytogenes [15] = experiment: Antimicrobial activity against Listeria monocytogenes at 1 umol/spot after 18 hrs by TLC-bioautographic method; type: functional; how it was run: as §3
Bacillus cereus [16] = experiment: Antimicrobial activity against Bacillus cereus after 24 hrs by microdilution technique; type: functional; how it was run: as §2
Micrococcus flavus [17] = experiment: Antimicrobial activity against Micrococcus flavus after 24 hrs by microdilution technique; type: functional; how it was run: as §2
Enterobacter cloacae [18] = experiment: Antimicrobial activity against Enterobacter cloacae at 1 umol/spot after 18 hrs by TLC-bioautographic method; type: functional; how it was run: as §3
Escherichia coli [19] = experiment: Antimicrobial activity against Escherichia coli at 10 ug/disk after 24 hrs by disk diffusion assay; type: functional; settings: read-out: IZ; how it was run: as §1
Staphylococcus aureus [20] = experiment: Antimicrobial activity against Staphylococcus aureus after 24 hrs by microdilution technique; type: functional; how it was run: as §2
Pseudomonas aeruginosa [21] = experiment: Antimicrobial activity against Pseudomonas aeruginosa at 1 umol/spot after 18 hrs by TLC-bioautographic method; type: functional; how it was run: as §3
Micrococcus flavus [22] = experiment: Antimicrobial activity against Micrococcus flavus at 1 umol/spot after 18 hrs by TLC-bioautographic method; type: functional; how it was run: as §3
Bacillus cereus [23] = experiment: Antimicrobial activity against Bacillus cereus at 10 ug/disk after 24 hrs by disk diffusion assay; type: functional; settings: for zone of inhibition at 10 µg/disc: read-out: IZ; how it was run: as §1
Listeria monocytogenes [24] = experiment: Antimicrobial activity against Listeria monocytogenes at 10 ug/disk after 24 hrs by disk diffusion assay; type: functional; how it was run: as §1
Listeria monocytogenes [25] = experiment: Antimicrobial activity against Listeria monocytogenes after 24 hrs by microdilution technique; type: functional; how it was run: as §2
Escherichia coli [26] = experiment: Antimicrobial activity against Escherichia coli after 24 hrs by microdilution technique; type: functional; how it was run: as §2
Staphylococcus aureus [27] = experiment: Antimicrobial activity against Staphylococcus aureus at 10 ug/disk after 24 hrs by disk diffusion assay; type: functional; settings: for zone of inhibition at 10 µg/disc: read-out: IZ; how it was run: as §1
Pseudomonas aeruginosa [28] = experiment: Antimicrobial activity against Pseudomonas aeruginosa at 1 umol/disk after 24 hrs by disk diffusion assay; type: functional; how it was run: as §1
Enterobacter cloacae [29] = experiment: Antimicrobial activity against Enterobacter cloacae after 24 hrs by microdilution technique; type: functional; how it was run: as §2
Enterobacter cloacae [30] = experiment: Antimicrobial activity against Enterobacter cloacae at 1 umol/disk after 24 hrs by disk diffusion assay; type: functional; how it was run: as §1
Bacillus cereus [31] = experiment: Antimicrobial activity against Bacillus cereus at 1 umol/disk after 24 hrs by disk diffusion assay; type: functional; how it was run: as §1
Staphylococcus aureus [32] = experiment: Antimicrobial activity against Staphylococcus aureus at 1 umol/disk after 24 hrs by disk diffusion assay; type: functional; how it was run: as §1

MIC (Pseudomonas aeruginosa [3]) [µM] | MIC (Salmonella typhimurium [8]) [µM] | MIC (Bacillus cereus [16]) [µM] | MIC (Micrococcus flavus [17]) [µM] | SMILES | inhibition zone (IZ) (Escherichia coli [1]) [millimeter] | inhibition zone (IZ) (Micrococcus flavus [2]) [millimeter] | MBC (Pseudomonas aeruginosa [3]) [µM] | inhibition zone (IZ) (Escherichia coli [4]) | inhibition zone (IZ) (Pseudomonas aeruginosa [5]) | inhibition zone (IZ) (Salmonella typhimurium [6]) | inhibition zone (IZ) (Bacillus cereus [7]) | MBC (Salmonella typhimurium [8]) [µM] | inhibition zone (IZ) (Staphylococcus aureus [9]) | inhibition zone (IZ) (Salmonella typhimurium [11]) | zone of inhibition at 10 µg/disc (Micrococcus flavus [13]) [mm] | inhibition zone (IZ) (Listeria monocytogenes [15]) | MBC (Bacillus cereus [16]) [µM] | MBC (Micrococcus flavus [17]) [µM] | inhibition zone (IZ) (Enterobacter cloacae [18]) | zone of inhibition at 10 µg/disc (Escherichia coli [19]) [mm] | further results
744 (≈ 260 µg/mL) | 248 (≈ 86.7 µg/mL) | 248 (≈ 86.7 µg/mL) | 248 (≈ 86.7 µg/mL) | CC1(C)S[C@@H]2[C@H](NC(=O)[C@H](N)c3ccccc3)C(=O)N2[C@H]1C(=O)O [AMPICILLIN] | 0.02 | 0.03 | 1240 (≈ 433 µg/mL) | inactive | inactive | inactive | inactive | 492 (≈ 172 µg/mL) | inactive | inactive | 8 | inactive | 372 (≈ 130 µg/mL) | 372 (≈ 130 µg/mL) | inactive | 6 | inhibition zone (IZ) (Salmonella typhimurium [10]; Salmonella enterica subsp. enterica serovar Typhimurium): inactive; inhibition zone (IZ) (Listeria monocytogenes [12]): inactive; zone of inhibition at 10 µg/disc (Enterobacter cloacae [14]): 6 mm; MBC (Staphylococcus aureus [20]): 372 µM (≈ 130 µg/mL); MIC (Staphylococcus aureus [20]): 248 µM (≈ 86.7 µg/mL); inhibition zone (IZ) (Pseudomonas aeruginosa [21]): inactive; inhibition zone (IZ) (Micrococcus flavus [22]): inactive; zone of inhibition at 10 µg/disc (Bacillus cereus [23]): 10 mm; inhibition zone (IZ) (Listeria monocytogenes [24]): inactive; MBC (Listeria monocytogenes [25]): 744 µM (≈ 260 µg/mL); MIC (Listeria monocytogenes [25]): 372 µM (≈ 130 µg/mL); MBC (Escherichia coli [26]): 492 µM (≈ 172 µg/mL); MIC (Escherichia coli [26]): 372 µM (≈ 130 µg/mL); zone of inhibition at 10 µg/disc (Staphylococcus aureus [27]): 8 mm; inhibition zone (IZ) (Pseudomonas aeruginosa [28]): inactive; MBC (Enterobacter cloacae [29]): 492 µM (≈ 172 µg/mL); MIC (Enterobacter cloacae [29]): 372 µM (≈ 130 µg/mL)
346 (≈ 200 µg/mL) | 173 (≈ 99.9 µg/mL) | 86.5 (≈ 50 µg/mL) | 86.5 (≈ 50 µg/mL) | COc1ccccc1-c1cc(-c2ccc(Nc3nc(Nc4ccccc4)nc(Nc4ccccc4)n3)cc2)nc(N)c1C#N | 0.04 | 0.06 | 692 (≈ 400 µg/mL) | inactive | inactive | inactive | inactive | 346 (≈ 200 µg/mL) | inactive | inactive | 10 | 0.09 millimeter | 173 (≈ 99.9 µg/mL) | 173 (≈ 99.9 µg/mL) | 0.08 millimeter | 7 | inhibition zone (IZ) (Enterobacter cloacae [30]): inactive; inhibition zone (IZ) (Salmonella typhimurium [10]): 0.07 millimeter; inhibition zone (IZ) (Enterobacter cloacae [14]): inactive; inhibition zone (IZ) (Bacillus cereus [31]): inactive; MBC (Staphylococcus aureus [20]): 346 µM (≈ 200 µg/mL); MIC (Staphylococcus aureus [20]): 173 µM (≈ 99.9 µg/mL); inhibition zone (IZ) (Pseudomonas aeruginosa [21]): inactive; inhibition zone (IZ) (Staphylococcus aureus [32]): inactive; inhibition zone (IZ) (Micrococcus flavus [22]): 0.06 millimeter; inhibition zone (IZ) (Bacillus cereus [23]): inactive; zone of inhibition at 10 µg/disc (Listeria monocytogenes [24]; read-out: IZ): 6 mm; MBC (Listeria monocytogenes [25]): 692 µM (≈ 400 µg/mL); MIC (Listeria monocytogenes [25]): 346 µM (≈ 200 µg/mL); MBC (Escherichia coli [26]): 346 µM (≈ 200 µg/mL); MIC (Escherichia coli [26]): 173 µM (≈ 99.9 µg/mL); inhibition zone (IZ) (Staphylococcus aureus [27]): inactive; inhibition zone (IZ) (Pseudomonas aeruginosa [28]): inactive; MBC (Enterobacter cloacae [29]): 346 µM (≈ 200 µg/mL); MIC (Enterobacter cloacae [29]): 173 µM (≈ 99.9 µg/mL)
172 (≈ 100 µg/mL) | 172 (≈ 100 µg/mL) | 43 (≈ 25 µg/mL) | 86 (≈ 50 µg/mL) | CN[C@@H]1[C@H](O[C@H]2[C@H](O[C@H]3[C@H](O)[C@@H](O)[C@H](N=C(N)N)[C@@H](O)[C@@H]3N=C(N)N)O[C@@H](C)[C@]2(O)C=O)O[C@@H](CO)[C@H](O)[C@H]1O [STREPTOMYCIN] | 0.06 | 0.1 | 344 (≈ 200 µg/mL) | 0.06 millimeter | inactive | inactive | 0.08 millimeter | 344 (≈ 200 µg/mL) | 0.04 millimeter | inactive | 20 | 0.08 millimeter | 86 (≈ 50 µg/mL) | 172 (≈ 100 µg/mL) | 0.07 millimeter | 10 | inhibition zone (IZ) (Salmonella typhimurium [10]): 0.08 millimeter; inhibition zone (IZ) (Listeria monocytogenes [12]): inactive; zone of inhibition at 10 µg/disc (Enterobacter cloacae [14]): 12 mm; MBC (Staphylococcus aureus [20]): 344 µM (≈ 200 µg/mL); MIC (Staphylococcus aureus [20]): 172 µM (≈ 100 µg/mL); inhibition zone (IZ) (Pseudomonas aeruginosa [21]): 0.08 millimeter; inhibition zone (IZ) (Micrococcus flavus [22]): 0.05 millimeter; zone of inhibition at 10 µg/disc (Bacillus cereus [23]): 18 mm; inhibition zone (IZ) (Listeria monocytogenes [24]): inactive; MBC (Listeria monocytogenes [25]): 516 µM (≈ 300 µg/mL); MIC (Listeria monocytogenes [25]): 258 µM (≈ 150 µg/mL); MBC (Escherichia coli [26]): 344 µM (≈ 200 µg/mL); MIC (Escherichia coli [26]): 172 µM (≈ 100 µg/mL); zone of inhibition at 10 µg/disc (Staphylococcus aureus [27]): 13 mm; inhibition zone (IZ) (Pseudomonas aeruginosa [28]): inactive; MBC (Enterobacter cloacae [29]): 344 µM (≈ 200 µg/mL); MIC (Enterobacter cloacae [29]): 172 µM (≈ 100 µg/mL)
